Laboratory results as given in ChEMBL document CHEMBL1133294, “Potent, selective 3-pyridylethanolamine beta3 adrenergic receptor agonists possessing a thiazole benzenesulfonamide pharmacophore” (Bioorg Med Chem Lett, 2000).

Legend:
[1] = target: Beta-2 adrenergic receptor (Homo sapiens, UniProt P07550); assay: Binding affinity against human Beta-2 adrenergic receptor expressed in CHO cells using [125I]iodocyanopindolol; type: cell-based
[2] = target: T1, Beta-3 adrenergic receptor (Homo sapiens, UniProt P13945); assay: Stimulated increase in cAMP in CHO cells expressing human beta-3 receptor; type: functional, cell-based
Target sequence in this assay (P13945 whole entry): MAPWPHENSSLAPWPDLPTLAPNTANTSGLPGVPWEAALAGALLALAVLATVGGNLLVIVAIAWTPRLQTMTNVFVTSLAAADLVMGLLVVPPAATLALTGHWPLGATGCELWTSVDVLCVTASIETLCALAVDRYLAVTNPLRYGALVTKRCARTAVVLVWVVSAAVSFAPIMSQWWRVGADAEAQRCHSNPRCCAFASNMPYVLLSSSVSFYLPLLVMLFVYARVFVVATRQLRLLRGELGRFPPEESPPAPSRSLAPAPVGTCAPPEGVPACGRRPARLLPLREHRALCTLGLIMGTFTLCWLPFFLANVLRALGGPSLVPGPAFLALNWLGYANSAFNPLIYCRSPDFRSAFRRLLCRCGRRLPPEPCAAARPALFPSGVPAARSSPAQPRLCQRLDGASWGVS

[3] = target: Beta-1 adrenergic receptor (Homo sapiens, UniProt P08588); assay: Binding affinity (measured using [125I]iodocyanopindolol) against human Beta-1 adrenergic receptor expressed in CHO cells; type: cell-based
Sequence of Beta-1 adrenergic receptor (P08588 whole entry): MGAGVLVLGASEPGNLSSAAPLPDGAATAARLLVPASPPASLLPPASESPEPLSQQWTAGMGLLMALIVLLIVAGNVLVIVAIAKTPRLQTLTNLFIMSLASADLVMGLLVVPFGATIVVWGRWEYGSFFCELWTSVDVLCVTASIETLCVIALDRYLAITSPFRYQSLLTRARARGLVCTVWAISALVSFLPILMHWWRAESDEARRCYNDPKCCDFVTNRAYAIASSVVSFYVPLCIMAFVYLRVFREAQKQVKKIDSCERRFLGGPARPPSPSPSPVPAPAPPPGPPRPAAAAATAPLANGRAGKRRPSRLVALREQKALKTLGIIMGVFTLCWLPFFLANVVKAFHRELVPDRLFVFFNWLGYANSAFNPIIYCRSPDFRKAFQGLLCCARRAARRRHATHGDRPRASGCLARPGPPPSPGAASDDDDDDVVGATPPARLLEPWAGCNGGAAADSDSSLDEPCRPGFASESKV
Procedure, shortened: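 Membranes from CHO cells expressing cloned human β1 receptor; competition binding against 125I-iodocyanopindolol.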

[4] = target: T1, Beta-3 adrenergic receptor; assay: Percent increase in adenylyl cyclase activation in CHO cells expressing human beta-3 adrenergic receptor; type: functional, cell-based
Procedure, shortened: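 Functional adenylyl cyclase stimulation via the β3 receptor. Activation expressed as percent of the maximal stimulation produced by isoproterenol.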
Target sequence in this assay (P13945 whole entry, looked up): as the sequence (P13945 whole entry) above

[5] = Bioavailability after peroral administration in dogs; type: ADME, organism-based, Canis lupus familiaris; conditions: dog, in vivo, po
Procedure, shortened: (§1)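 Beagle dogs dosed orally at 10 mg/kg (solution in 0.5% methylcellulose/0.02% sodium lauryl sulfate with 2 equiv HCl) and iv at 3 mg/kg (PEG400/ethanol/normal saline 60:20:20 v/v/v). Blood taken predose and at 5 (iv only), 15, 30 min, 1, 2, 6, 8, 24 h. Plasma drug measured by LC/MS/MS.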

[6] = Oral bioavailability in dog; type: ADME, organism-based, Canis lupus familiaris; conditions: in vivo; procedure, shortened: as §1
[7] = Half life period was determined; type: ADME, organism-based, Canis lupus familiaris; conditions: dog, in vivo; procedure, shortened: as §1

Sequence of Beta-2 adrenergic receptor (P07550 whole entry): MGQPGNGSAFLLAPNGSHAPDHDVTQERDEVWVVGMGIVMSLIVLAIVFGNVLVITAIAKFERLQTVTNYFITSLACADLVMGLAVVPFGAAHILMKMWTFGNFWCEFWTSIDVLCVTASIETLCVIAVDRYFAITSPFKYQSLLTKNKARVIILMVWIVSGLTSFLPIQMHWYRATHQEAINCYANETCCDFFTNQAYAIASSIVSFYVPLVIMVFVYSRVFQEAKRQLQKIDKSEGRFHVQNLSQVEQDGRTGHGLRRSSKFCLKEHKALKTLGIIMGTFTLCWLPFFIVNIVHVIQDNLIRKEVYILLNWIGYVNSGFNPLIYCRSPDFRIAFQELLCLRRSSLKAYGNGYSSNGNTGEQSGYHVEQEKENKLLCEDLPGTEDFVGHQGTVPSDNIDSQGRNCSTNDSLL

Row | Structure (SMILES) | IC50 [1] | EC50 [2] | IC50 [3] | Max stimulation [4] | bioavailability [5] | bioavailability [6] | half-life [7]
1 | CCCCCCCCc1csc(Cc2ccc(S(=O)(=O)Nc3ccc(CCNC[C@H](O)c4cccnc4)cc3)cc2)n1 | 1 µM | 0.0098 µM | 0.85 µM | 79% |  |  | 
2 | O=S(=O)(Nc1ccc(CCNC[C@H](O)c2cccnc2)cc1)c1ccc(-c2nc(Cc3ccc4ccccc4c3)cs2)cc1 | 2.3 µM | 0.005 µM | 3.3 µM | 75% |  |  | 
3 | O=S(=O)(Nc1ccc(CCNC[C@H](O)c2cccnc2)cc1)c1ccc(Cc2nc(Cc3ccc4ccccc4c3)cs2)cc1 | 2 µM | 0.012 µM | 2.5 µM | 83% |  |  | 
4 | O=S(=O)(Nc1ccc(CCNC[C@H](O)c2cccnc2)cc1)c1ccc(-c2nc(-c3ccc(F)c(F)c3)cs2)cc1 |  |  |  | 92% | 36% |  | 
5 | CC(=O)Nc1ccc(-c2csc(-c3ccc(S(=O)(=O)Nc4ccc(CCNC[C@H](O)c5cccnc5)cc4)cc3)n2)cc1 | 2.1 µM | 0.045 µM | 0.96 µM | 82% |  |  | 
6 | CCCCCCc1ccc(-c2csc(-c3ccc(S(=O)(=O)Nc4ccc(CCNC[C@H](O)c5cccnc5)cc4)cc3)n2)cc1 | 90 µM | 0.0012 µM | 52 µM | 84% |  |  | 
7 | O=S(=O)(Nc1ccc(CCNC[C@H](O)c2cccnc2)cc1)c1ccc(-c2nc(CCCC3CCCC3)cs2)cc1 | 3 µM | 0.026 µM | 7 µM | 95% |  |  | 
8 | O=S(=O)(Nc1ccc(CCNC[C@H](O)c2cccnc2)cc1)c1ccc(-c2nc(Cc3ccc(F)cc3)cs2)cc1 | 2.5 µM | 0.0062 µM | 3 µM | 57% |  |  | 
9 | CC(C)(C)c1ccc(-c2csc(-c3ccc(S(=O)(=O)Nc4ccc(CCNC[C@H](O)c5cccnc5)cc4)cc3)n2)cc1 | 2 µM | 0.0024 µM | 1.6 µM | 100% |  |  | 
10 | CCCCCCc1csc(-c2ccc(S(=O)(=O)Nc3ccc(CCNC[C@H](O)c4cccnc4)cc3)cc2)n1 | 0.62 µM | 0.051 µM | 40 µM | 69% |  |  | 
11 | CCCCCCCCc1csc(-c2ccc(S(=O)(=O)Nc3ccc(CCNC[C@H](O)c4cccnc4)cc3)cc2)n1 | 3 µM | 0.01 µM | 3.7 µM | 84% |  |  | 
12 | CCCCCCCCc1csc(N2CCc3cc(S(=O)(=O)Nc4ccc(CCNC[C@H](O)c5cccnc5)cc4)ccc32)n1 |  |  |  |  |  | 13% | 
13 | O=c1n(CCCC2CCCC2)nnn1-c1ccc(S(=O)(=O)Nc2ccc(CCNC[C@H](O)c3cccnc3)cc2)cc1 |  |  |  |  |  |  | 3.6 h
14 | CC(=O)NCCCCCc1csc(-c2ccc(S(=O)(=O)Nc3ccc(CCNC[C@H](O)c4cccnc4)cc3)cc2)n1 | 16 µM | 0.05 µM | 50 µM | 82% |  |  | 

Continued, values first:

Row | IC50 [1] | EC50 [2] | IC50 [3] | Max stimulation [4] | bioavailability [5] | bioavailability [6] | half-life [7] | Structure (SMILES)
15 | 5.7 µM | 0.045 µM | 1.1 µM | 58% |  |  |  | O=S(=O)(Nc1ccc(CCNC[C@H](O)c2cccnc2)cc1)c1ccc(-c2nc(-c3ccc(O)cc3)cs2)cc1
16 | 49 µM | 0.0091 µM | 90 µM | 91% |  |  |  | O=S(=O)(Nc1ccc(CCNC[C@H](O)c2cccnc2)cc1)c1ccc(-c2nc(-c3cc4ccccc4o3)cs2)cc1
17 | 47 µM | 0.0073 µM | 19 µM | 79% |  |  |  | O=S(=O)(Nc1ccc(CCNC[C@H](O)c2cccnc2)cc1)c1ccc(-c2nc(-c3cnc4ccccc4c3)cs2)cc1
18 | 1.9 µM | 0.0095 µM | 1.5 µM | 81% |  |  |  | O=S(=O)(Nc1ccc(CCNC[C@H](O)c2cccnc2)cc1)c1ccc(-c2nc(-c3ccc(F)cc3)cs2)cc1
19 | 50 µM | 0.0049 µM | 30 µM | 100% |  |  |  | O=S(=O)(Nc1ccc(CCNC[C@H](O)c2cccnc2)cc1)c1ccc(-c2nc(-c3c[nH]c4ccccc34)cs2)cc1
20 | 8 µM | 0.0027 µM | 6 µM | 97% |  |  |  | O=S(=O)(Nc1ccc(CCNC[C@H](O)c2cccnc2)cc1)c1ccc(-c2nc(-c3ccc4ncccc4c3)cs2)cc1
21 | 4 µM | 0.022 µM | 6.5 µM | 100% |  |  |  | O=S(=O)(Nc1ccc(CCNC[C@H](O)c2cccnc2)cc1)c1ccc(-c2nc(-c3ccccn3)cs2)cc1
22 | 3 µM | 0.04 µM | 7 µM | 69% |  |  |  | O=S(=O)(Nc1ccc(CCNC[C@H](O)c2cccnc2)cc1)c1ccc(-c2nc(-c3cccnc3)cs2)cc1
23 | 0.91 µM | 0.033 µM | 9 µM | 70% |  |  |  | O=S(=O)(Nc1ccc(CCNC[C@H](O)c2cccnc2)cc1)c1ccc(-c2nc(CCc3ccccc3)cs2)cc1
24 | 93 µM | 0.0058 µM | 100 µM | 94% |  |  |  | O=S(=O)(Nc1ccc(CCNC[C@H](O)c2cccnc2)cc1)c1ccc(-c2nc(-c3cc4ccccc4s3)cs2)cc1
25 | 6.3 µM | 0.002 µM | 13 µM | 100% |  |  |  | O=S(=O)(Nc1ccc(CCNC[C@H](O)c2cccnc2)cc1)c1ccc(-c2nc(-c3ccc4ccccc4c3)cs2)cc1
